What all share (format): functional, cell-based
For one test, the system named is A549. In words: Cytotoxicity against human A549 cells by SRB method. In short, it runs like this:
(§1)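 SRB assay on A-549 (human lung adenocarcinoma) and BEL-7402 (human hepatocellular carcinoma) cells, run by standard protocol with pseudolaric acid B as positive control. Values are reported as IC50 in molar units.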

Another test has as its system HL-60. In words: Cytotoxicity against human HL-60 cells by MTT method. The essentials: (§2)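 MTT assay on P388 (murine leukemia) and HL-60 (human leukemia) cells, run by standard protocol with pseudolaric acid B as positive control. Values are reported as IC50 in molar units.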
Background: Formazan colour is commonly taken as a measure of viable cells.

In the next test the test system is P388. Kind of test: Cytotoxicity against mouse P388 cells by MTT method. In short, it runs like this:
as §2

For the next test, the system named is Bel-7402. In words: Cytotoxicity against human Bel-7402 cells by SRB method. In short, it runs like this:
as §1
(In SRB staining, fixed cells bind dye roughly in proportion to their protein.)

Where only a bound is given, the exact number is not on record here.

The IC50 is the concentration that inhibits the measured activity by half. Low values mean greater potency in that assay, high ones weaker potency in that assay. In the case of `CON1C(=O)[C@@]2(C[C@@H]3N=C([C@@H](C)C[C@H]4C(=O)OC[C@H]5[C@@H]4[C@@H](O)C[C@@H]5C)[C@@H]4[C@@H](O)[C@H]2OC[C@@H]43)c2ccccc21`, the IC50 in the test on A549, with HL-60, in the test with P388 and with Bel-7402 was above 10 µM in each case.

Take `C=C[C@@]12CN(C)C3C1[C@@]1(C(=O)N(C[C@@H]4C(=O)O[C@H]5C[C@H](C)[C@@H](CO)[C@H]54)c4ccccc41)[C@H]1C[C@@H]2[C@@H]3CO1` [GELSEBANINE]: the IC50 in the test on A549, in the test on HL-60, in the test with P388 and in the test on Bel-7402 was above 10 µM in each case.

`CON1C(=O)[C@@]2(C[C@@H]3N=C([C@H](C)C[C@@H]4C(=O)O[C@H]5C[C@H](C)[C@@H](CO)[C@H]54)[C@@H]4[C@@H](O)[C@H]2OC[C@@H]43)c2ccccc21`: the IC50 in the test on A549, in the test with HL-60, in the test on P388 and in the test on Bel-7402 was above 10 µM each time.

In the test with A549, `CCN(CC)C[C@@H]1C(=O)O[C@H]2C[C@H](C)[C@@H](CO)[C@H]21` [GELSEBAMINE] had an IC50 of 0.634 µM.

Values taken from ChEMBL document CHEMBL1158061, “Alkaloids from Gelsemium elegans” (J Nat Prod, 2006).
